Calls of active or inactive are those of the source. The rule behind the calls is not given here.
Assays:
[1] = target: T1, Sphingomyelin phosphodiesterase (Homo sapiens) (UniProt P17405); experiment: Inhibition of mmLDL-stimulated acid sphingomyelinase in human PBMC lysates at 2 to 50 uM preincubated for 30 mins followed by mmLDL stimulation measured after 4 hrs by YO-PRO-1/Hoechst 33342 staining based assay
T1 sequence (whole entry): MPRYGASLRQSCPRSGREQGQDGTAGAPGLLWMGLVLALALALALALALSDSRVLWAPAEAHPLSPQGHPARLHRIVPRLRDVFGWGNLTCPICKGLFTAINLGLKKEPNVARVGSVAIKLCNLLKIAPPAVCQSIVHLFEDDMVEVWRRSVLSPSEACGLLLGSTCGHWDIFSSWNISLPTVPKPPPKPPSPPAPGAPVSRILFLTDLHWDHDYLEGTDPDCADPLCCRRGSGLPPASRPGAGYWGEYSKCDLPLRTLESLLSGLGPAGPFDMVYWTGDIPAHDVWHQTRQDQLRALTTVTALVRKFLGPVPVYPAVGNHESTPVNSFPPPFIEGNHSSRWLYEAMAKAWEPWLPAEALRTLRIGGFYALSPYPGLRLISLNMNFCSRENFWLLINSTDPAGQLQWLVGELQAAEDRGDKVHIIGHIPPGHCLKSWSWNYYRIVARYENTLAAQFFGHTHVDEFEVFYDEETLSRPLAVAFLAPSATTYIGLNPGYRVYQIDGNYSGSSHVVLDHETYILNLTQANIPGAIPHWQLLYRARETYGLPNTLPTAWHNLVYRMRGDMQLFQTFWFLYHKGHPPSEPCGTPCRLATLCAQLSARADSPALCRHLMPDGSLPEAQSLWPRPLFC

[2] = target: T2, Acid ceramidase (Homo sapiens) (UniProt Q13510); experiment: Inhibition of C2-dihydroceramide-stimulated acid ceramidase in human PBMC assessed as reduction in C16-ceramide level at 10 uM preincubated for 30 mins followed by C2-dihydroceramide stimulation measured after 4 hrs by HPLC method; type: cell-based
T2 sequence (whole entry): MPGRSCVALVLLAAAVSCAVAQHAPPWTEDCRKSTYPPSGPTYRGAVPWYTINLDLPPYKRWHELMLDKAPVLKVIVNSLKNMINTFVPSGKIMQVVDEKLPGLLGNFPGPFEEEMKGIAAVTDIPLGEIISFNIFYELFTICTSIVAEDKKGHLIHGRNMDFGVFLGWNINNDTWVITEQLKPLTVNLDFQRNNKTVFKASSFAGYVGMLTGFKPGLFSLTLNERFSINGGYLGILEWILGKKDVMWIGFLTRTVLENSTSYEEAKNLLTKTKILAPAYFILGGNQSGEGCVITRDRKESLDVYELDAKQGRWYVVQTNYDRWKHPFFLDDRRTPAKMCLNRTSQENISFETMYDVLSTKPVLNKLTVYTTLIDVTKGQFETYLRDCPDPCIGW

MONO-MAC-6 [3] = experiment: Decrease in inflammation-related genes in LPS-stimulated human MONO-MAC-6 cells preincubated for 30 mins followed by LPS stimulation measured after 6 hrs by microarray analysis; type: functional, cell-based
How it was run: (§1)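 Total RNA was isolated, transcribed and labeled with DY-647 dye, then co-hybridized with DY-548-labeled cDNA from untreated cells on an inflammation oligonucleotide chip (780 gene probes). Differential expression >1.5 was taken as significant.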

MONO-MAC-6 [4] = experiment: Upregulation of HSPA1A mRNA expression level in LPS-stimulated human MONO-MAC-6 cells preincubated for 30 mins followed by LPS stimulation measured after 4 hrs by qRT-PCR analysis relative to control; type: functional
MONO-MAC-6 [5] = experiment: Upregulation of CXCL3 mRNA expression level in human MONO-MAC-6 cells at 5 uM incubated for 30 mins measured after 2 hrs by oligonucleotide array hybridization assay relative to control; type: functional
MONO-MAC-6 [6] = experiment: Downregulation of CXCL3 mRNA expression level in human MONO-MAC-6 cells at 5 uM incubated for 30 mins measured after 4 hrs by oligonucleotide array hybridization assay relative to control; type: functional; how it was run: as §1
MONO-MAC-6 [7] = experiment: Upregulation of CXCL3 mRNA expression level in LPS-stimulated human MONO-MAC-6 cells at 5 uM preincubated for 30 mins followed by LPS stimulation measured after 6 hrs by oligonucleotide array hybridization assay (reference value: 5.74); type: functional
MONO-MAC-6 [8] = experiment: Upregulation of CCL4 mRNA expression level in human MONO-MAC-6 cells at 5 uM incubated for 30 mins measured after 1 hr by oligonucleotide array hybridization assay relative to control; type: functional
MONO-MAC-6 [9] = experiment: Downregulation of CCL4 mRNA expression level in human MONO-MAC-6 cells at 5 uM incubated for 30 mins measured after 4 hrs by oligonucleotide array hybridization assay relative to control; type: functional; how it was run: as §1
MONO-MAC-6 [10] = experiment: Upregulation of CCL20 mRNA expression level in LPS-stimulated human MONO-MAC-6 cells at 5 uM preincubated for 30 mins followed by LPS stimulation measured after 2 hrs by oligonucleotide array hybridization assay (reference value: 2.87); type: functional
MONO-MAC-6 [11] = experiment: Downregulation of CCL20 mRNA expression level in human MONO-MAC-6 cells at 5 uM incubated for 30 mins measured after 2 hrs by oligonucleotide array hybridization assay relative to control; type: functional; how it was run: as §1
MONO-MAC-6 [12] = experiment: Upregulation of PTX3 mRNA expression level in LPS-stimulated human MONO-MAC-6 cells at 5 uM preincubated for 30 mins followed by LPS stimulation measured after 2 hrs by oligonucleotide array hybridization assay (reference value: 1.56); type: functional
MONO-MAC-6 [13] = experiment: Downregulation of CXCL10 mRNA expression level in human MONO-MAC-6 cells at 5 uM incubated for 30 mins measured after 4 hrs by oligonucleotide array hybridization assay relative to control; type: functional; how it was run: as §1
MONO-MAC-6 [14] = experiment: Upregulation of CXCL2 mRNA expression level in LPS-stimulated human MONO-MAC-6 cells at 5 uM preincubated for 30 mins followed by LPS stimulation measured after 2 hrs by oligonucleotide array hybridization assay (reference value: 4.20); type: functional
MONO-MAC-6 [15] = experiment: Upregulation of ICAM1 mRNA expression level in LPS-stimulated human MONO-MAC-6 cells at 5 uM preincubated for 30 mins followed by LPS stimulation measured after 1 hr by oligonucleotide array hybridization assay (reference value: 1.17); type: functional
MONO-MAC-6 [16] = experiment: Downregulation of ICAM1 mRNA expression level in human MONO-MAC-6 cells at 5 uM incubated for 30 mins measured after 4 hrs by oligonucleotide array hybridization assay relative to control; type: functional; how it was run: as §1
MONO-MAC-6 [17] = experiment: Upregulation of ICAM1 mRNA expression level in LPS-stimulated human MONO-MAC-6 cells at 5 uM preincubated for 30 mins followed by LPS stimulation measured after 6 hrs by oligonucleotide array hybridization assay (reference value: 2.90); type: functional
MONO-MAC-6 [18] = experiment: Downregulation of CXCL2 mRNA expression level in human MONO-MAC-6 cells at 5 uM incubated for 30 mins measured after 1 hr by qRT-PCR method relative to control; type: functional
MONO-MAC-6 [19] = experiment: Downregulation of CXCL2 mRNA expression level in human MONO-MAC-6 cells at 5 uM incubated for 30 mins measured after 2 hrs by qRT-PCR method relative to control; type: functional
MONO-MAC-6 [20] = experiment: Upregulation of CXCL2 mRNA expression level in LPS-stimulated human MONO-MAC-6 cells at 5 uM preincubated for 30 mins followed by LPS stimulation measured after 4 hrs by qRT-PCR method (reference value: 16.41); type: functional

## COc1ccc(CCN(C)CCCn2c3ccccc3c3ccccc32)cc1
[1]
  inhibition: Active
[2]
  inhibition: inactive
MONO-MAC-6 [3]
  Activity: Active
MONO-MAC-6 [4]
  fold change (FC): 2.67
MONO-MAC-6 [5]
  fold change (FC): 1.25
MONO-MAC-6 [6]
  fold change (FC): 1.21
MONO-MAC-6 [7]
  fold change (FC): 1.15
MONO-MAC-6 [8]
  fold change (FC): 1.22
MONO-MAC-6 [9]
  fold change (FC): 1.55
MONO-MAC-6 [10]
  fold change (FC): 2.7
MONO-MAC-6 [11]
  fold change (FC): 1
MONO-MAC-6 [12]
  fold change (FC): 1.2
MONO-MAC-6 [13]
  fold change (FC): 2.08
MONO-MAC-6 [14]
  fold change (FC): 3.88
MONO-MAC-6 [15]
  fold change (FC): 1.11
MONO-MAC-6 [16]
  fold change (FC): 1.57
MONO-MAC-6 [17]
  fold change (FC): 1.15
MONO-MAC-6 [18]
  fold change (FC): 1.01
MONO-MAC-6 [19]
  fold change (FC): 1.27
MONO-MAC-6 [20]
  fold change (FC): 8.28

Source: ChEMBL document CHEMBL4152184, “NB 06: From a simple lysosomotropic aSMase inhibitor to tools for elucidating the role of lysosomes in signaling apoptosis and LPS-induced inflammation” (Eur J Med Chem, 2018)
